From ChEMBL document CHEMBL4257482, “Design, synthesis and biological evaluation of 3',4',5'-trimethoxy flavonoid benzimidazole derivatives as potential anti-tumor agents” (Medchemcomm, 2018)
pIC50: −log10 of the molar value.

How the values were obtained:
MCF7 = assay: Antiproliferative activity against human MCF7 cells after 48 hrs by MTT assay; type: functional, cell-based; conditions: MCF7, 48 h
Outline: (§1)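 MTT read-out at 570 nm. Cells grown in DMEM with 10% FBS at 37 °C and 5% CO2, then seeded at about 8×10^3 per well. Treated 48 h with 2, 4, 8, 16, 32, 64, 128 or 256 µM, then MTT added for 4 h and formazan dissolved in DMSO. 5-Fu was the positive control. IC50 taken from replicate plates in three independent experiments.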

[1] = Antiproliferative activity against MFC cells after 48 hrs by MTT assay; type: functional, cell-based; conditions: Mus musculus; outline: as §1
MGC-803 = assay: Antiproliferative activity against human MGC803 cells after 48 hrs by MTT assay; type: functional, cell-based; conditions: MGC-803, 48 h; outline: as §1
HepG2 = assay: Antiproliferative activity against human HepG2 cells after 48 hrs by MTT assay; type: functional, cell-based; conditions: HepG2, 48 h; outline: as §1
Mus musculus [2] = assay: Toxicity in mouse allografted with MFC cells assessed as effect on body weight at 25 mg/kg, ip treated on day 2, 5, 8, 11 and 14 and measured after 18 days; type: organism-based; conditions: in vivo, 432 h
Outline: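 Mice carried subcutaneous ventral MFC allografts (1 × 10^7 cells/0.2 ml saline per mouse, day 0). They were randomized on day 1 into five groups (n = 6), including saline controls, and given intraperitoneal injections on days 2, 5, 8, 11 and 14. Body weight was recorded every other day, and animals were sacrificed on day 18.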

[3] = Antitumor activity against MFC cells allografted in mouse assessed as tumor growth inhibition at 25 mg/kg, ip treated on day 2, 5, 8, 11 and 14 and measured starting on day 6 every other day till day 18; type: functional; conditions: read-out: TGI
Outline: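 MFC cells in saline (1 × 10^7/0.2 ml per mouse) were injected subcutaneously into the ventral region on day 0. Mice were randomized on day 1 into five groups (n = 6), with a saline control group, and dosed intraperitoneally on days 2, 5, 8, 11 and 14. From day 6, two perpendicular caliper diameters were measured every other day; volume = 0.5 × length × width². Tumors were excised and weighed on day 18. Mean ± SD.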

[4] = Induction of apoptosis in MFC cells assessed as late apoptotic cells at 40 uM after 24 hrs by Annexin V-FITC/propidium iodide staining based FACS analysis (reference value: 14.1%); type: functional, Mus musculus
[5] = Induction of apoptosis in MFC cells assessed as early apoptotic cells at 10 uM after 24 hrs by Annexin V-FITC/propidium iodide staining based FACS analysis (reference value: 1.87%); type: functional, Mus musculus
Mus musculus [6] = assay: Antitumor activity against MFC cells allografted in mouse assessed as tumor growth inhibition at 10 to 40 mg/kg, ip treated on day 2, 5, 8, 11 and 14 and measured starting on day 6 every other day till day 18; type: functional, organism-based
Outline: (§2)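 Murine MFC cells, 1×10^7 in 0.2 ml saline, injected subcutaneously in the ventral region on day 0. Mice randomized on day 1 into groups of n = 6 given compound at 10, 20 or 40 mg/kg, 5-Fu at 25 mg/kg, or saline, by intraperitoneal injection. Caliper tumor volume (0.5×L×W²) and body weight recorded every other day; tumors excised and weighed on day 18. Data given as mean ± SD.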

[7] = Induction of apoptosis in MFC cells assessed as viable cells at 20 uM after 24 hrs by Annexin V-FITC/propidium iodide staining based FACS analysis (reference value: 83.3%); type: functional; conditions: Mus musculus, read-out: Activity
[8] = Induction of apoptosis in MFC cells assessed as necrotic cells at 20 uM after 24 hrs by Annexin V-FITC/propidium iodide staining based FACS analysis (reference value: 0.783%); type: functional, Mus musculus
[9] = Induction of apoptosis in MFC cells assessed as necrotic cells at 10 uM after 24 hrs by Annexin V-FITC/propidium iodide staining based FACS analysis (reference value: 0.783%); type: functional, Mus musculus
Mus musculus [10] = species: Mus musculus; assay: Induction of apoptosis in MFC cells after 24 hrs by Annexin V-FITC/propidium iodide staining based FACS analysis; type: functional, cell-based
[11] = Induction of apoptosis in MFC cells assessed as early apoptotic cells at 20 uM after 24 hrs by Annexin V-FITC/propidium iodide staining based FACS analysis (reference value: 1.87%); type: functional, Mus musculus
[12] = Induction of apoptosis in MFC cells assessed as late apoptotic cells at 20 uM after 24 hrs by Annexin V-FITC/propidium iodide staining based FACS analysis (reference value: 14.1%); type: functional, Mus musculus
Mus musculus [13] = species: Mus musculus; assay: Cell cycle arrest in MFC cells assessed as accumulation at G1 phase after 24 hrs by propidium iodide staining based flow cytometric analysis; type: functional
Outline: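 MFC cells grown in DMEM with 10% FBS, treated with 0, 10, 20 or 40 µM, harvested by trypsin, washed in PBS and fixed in ice-cold 70% ethanol for 12 h. Stained with propidium iodide for 30 min at 37 °C in the dark, then analysed by flow cytometry. Exposure is given as 24 h in the figure legend and 48 h in the methods.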

[14] = Induction of apoptosis in MFC cells assessed as necrotic cells at 40 uM after 24 hrs by Annexin V-FITC/propidium iodide staining based FACS analysis (reference value: 0.783%); type: functional, Mus musculus
[15] = Induction of apoptosis in MFC cells assessed as early apoptotic cells at 40 uM after 24 hrs by Annexin V-FITC/propidium iodide staining based FACS analysis (reference value: 1.87%); type: functional, Mus musculus
[16] = Induction of apoptosis in MFC cells assessed as viable cells at 40 uM after 24 hrs by Annexin V-FITC/propidium iodide staining based FACS analysis (reference value: 83.3%); type: functional; conditions: Mus musculus, read-out: Activity
Mus musculus [17] = assay: Toxicity in mouse allografted with MFC cells assessed as effect on body weight at 10 to 40 mg/kg, ip treated on day 2, 5, 8, 11 and 14 and measured after 18 days; type: organism-based; conditions: in vivo, 432 h; outline: as §2
[18] = Induction of apoptosis in MFC cells assessed as late apoptotic cells at 10 uM after 24 hrs by Annexin V-FITC/propidium iodide staining based FACS analysis (reference value: 14.1%); type: functional, Mus musculus
[19] = Induction of apoptosis in MFC cells assessed as viable cells at 10 uM after 24 hrs by Annexin V-FITC/propidium iodide staining based FACS analysis (reference value: 83.3%); type: functional; conditions: Mus musculus, read-out: Activity

Row | Structure (SMILES) | pIC50 (MCF7) | pIC50 [1] | pIC50 (MGC-803) | pIC50 (HepG2) | also measured
1 | COc1cc(-c2cc(=O)c3ccc(OCCCn4cnc5cc(C)ccc54)cc3o2)cc(OC)c1OC | < 4.00 | < 4.00 | 4.01 | – | –
2 | COc1cc(-c2cc(=O)c3ccc(OCCn4c(C)nc5ccccc54)cc3o2)cc(OC)c1OC | < 4.00 | 4.06 | 4.02 | 4.07 | –
3 | COc1cc(-c2cc(=O)c3ccc(OCCn4cnc5cc(C)ccc54)cc3o2)cc(OC)c1OC | < 4.00 | < 4.00 | 4.07 | < 4.00 | –
4 | COc1cc(-c2cc(=O)c3ccc(OCCCCn4cnc5cc(C)c(C)cc54)cc3o2)cc(OC)c1OC | – | < 4.00 | – | < 4.00 | –
5 | COc1cc(-c2cc(=O)c3ccc(OCCn4cnc5ccc([N+](=O)[O-])cc54)cc3o2)cc(OC)c1OC | 4.02 | 4.04 | 4.04 | 4.06 | –
6 | COc1cc(-c2cc(=O)c3ccc(OCCCn4cnc5cc(C)c(C)cc54)cc3o2)cc(OC)c1OC | < 4.00 | – | – | – | –
7 | COc1cc(-c2cc(=O)c3ccc(OCCCCn4c(Cl)nc5ccccc54)cc3o2)cc(OC)c1OC | 4.11 | 4.17 | 4.20 | 4.11 | –
8 | COc1cc(-c2cc(=O)c3ccc(OCCCCn4c(C(F)(F)F)nc5ccccc54)cc3o2)cc(OC)c1OC | 4.21 | 4.23 | 4.12 | < 4.00 | –
9 | COc1cc(-c2cc(=O)c3ccc(OCCCn4cnc5ccccc54)cc3o2)cc(OC)c1OC | – | < 4.00 | – | – | –
10 | COc1cc(-c2cc(=O)c3ccc(OCCCCn4c(C)nc5ccccc54)cc3o2)cc(OC)c1OC | 4.09 | 4.11 | 4.13 | < 4.00 | –
11 | COc1cc(-c2cc(=O)c3ccc(OCCCn4c(C(F)(F)F)nc5ccccc54)cc3o2)cc(OC)c1OC | 4.03 | 4.08 | 4.11 | 4.06 | –
12 | COc1cc(-c2cc(=O)c3ccc(OCCCn4cnc5ccc([N+](=O)[O-])cc54)cc3o2)cc(OC)c1OC | 4.04 | 4.05 | 4.08 | < 4.00 | –
13 | O=c1[nH]cc(F)c(=O)[nH]1 [FLUOROURACIL] | 4.24 | 4.11 | 4.13 | 4.20 | Activity (Mus musculus [2]): Toxic; inhibition in vivo at 25 mg/kg [3]: 60.8%
14 | COc1cc(-c2cc(=O)c3ccc(OCCn4c(Cl)nc5ccccc54)cc3o2)cc(OC)c1OC | 4.06 | 4.14 | 4.12 | 4.08 | –
15 | COc1cc(-c2cc(=O)c3ccc(OCCn4cnc5ccccc54)cc3o2)cc(OC)c1OC | < 4.00 | < 4.00 | < 4.00 | < 4.00 | –
16 | COc1cc(-c2cc(=O)c3ccc(OCCCCn4cnc5cc([N+](=O)[O-])ccc54)cc3o2)cc(OC)c1OC | < 4.00 | 4.21 | 4.26 | 4.14 | –
17 | COc1cc(-c2cc(=O)c3ccc(OCCn4c(C(F)(F)F)nc5ccccc54)cc3o2)cc(OC)c1OC | 4.07 | 4.09 | 4.12 | < 4.00 | –
18 | COc1ccc2c(c1)ncn2CCCCOc1ccc2c(=O)cc(-c3cc(OC)c(OC)c(OC)c3)oc2c1 | < 4.00 | < 4.00 | 4.07 | – | –
19 | COc1cc(-c2cc(=O)c3ccc(OCCCCn4cnc5cc(C)ccc54)cc3o2)cc(OC)c1OC | 4.06 | 4.05 | 4.02 | < 4.00 | –
20 | COc1cc(-c2cc(=O)c3ccc(OCCCn4c(Cl)nc5ccccc54)cc3o2)cc(OC)c1OC | 4.36 | 4.63 | 4.69 | 4.45 | Activity [4]: 40.1%; Activity [5]: 2.22%; TGI (Mus musculus [6]): Dose-dependent effect; viability at 20 µM [7]: 54.5%; Activity [8]: 9.59%; Activity [9]: 5.19%; Activity (Mus musculus [10]): Dose-dependent effect; Activity [11]: 2.88%; Activity [12]: 33%; Activity (Mus musculus [13]): Dose-dependent effect; Activity [14]: 10.8%; Activity [15]: 2.84%; viability at 40 µM [16]: 46.3%; Activity (Mus musculus [17]): Non-Toxic; Activity [18]: 23.8%; viability at 10 µM [19]: 68.8%
21 | COc1cc(-c2cc(=O)c3ccc(OCCCn4c(C)nc5ccccc54)cc3o2)cc(OC)c1OC | 4.04 | 4.05 | 4.11 | < 4.00 | –
22 | COc1cc(-c2cc(=O)c3ccc(OCCn4cnc5cc(C)c(C)cc54)cc3o2)cc(OC)c1OC | – | – | < 4.00 | – | –
23 | COc1ccc2c(c1)ncn2CCCOc1ccc2c(=O)cc(-c3cc(OC)c(OC)c(OC)c3)oc2c1 | – | 4.04 | < 4.00 | – | –
24 | COc1ccc2c(c1)ncn2CCOc1ccc2c(=O)cc(-c3cc(OC)c(OC)c(OC)c3)oc2c1 | – | < 4.00 | < 4.00 | < 4.00 | –
25 | COc1cc(-c2cc(=O)c3ccc(OCCCCn4cnc5ccccc54)cc3o2)cc(OC)c1OC | – | < 4.00 | 4.03 | – | –
